C8 TRAIL sens: caspase-8 TRAIL sensitization; NB7+C8 cells + TRAIL, ATPlite viability luminescence; inhibition (viability loss, TRAIL sensitization), % at 10 µM; 360,000 compounds, 1% hits; AID 624354;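 active = compounds causing at least 50% loss of cell viability in the single-dose screen, relative to plate controls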
FLuc inhib CS: inhibits firefly luciferase, flagging false hits in luciferase inhibition screens. ATPLite firefly luciferase biochemical luminescence, 10 min. inhibition, % at 10 µM. 200,000 compounds, 1.5% hits;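 active = inhibition above about 50% when tested at 10 µM, limit read from the data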
Target sequence (P08659 whole entry, looked up): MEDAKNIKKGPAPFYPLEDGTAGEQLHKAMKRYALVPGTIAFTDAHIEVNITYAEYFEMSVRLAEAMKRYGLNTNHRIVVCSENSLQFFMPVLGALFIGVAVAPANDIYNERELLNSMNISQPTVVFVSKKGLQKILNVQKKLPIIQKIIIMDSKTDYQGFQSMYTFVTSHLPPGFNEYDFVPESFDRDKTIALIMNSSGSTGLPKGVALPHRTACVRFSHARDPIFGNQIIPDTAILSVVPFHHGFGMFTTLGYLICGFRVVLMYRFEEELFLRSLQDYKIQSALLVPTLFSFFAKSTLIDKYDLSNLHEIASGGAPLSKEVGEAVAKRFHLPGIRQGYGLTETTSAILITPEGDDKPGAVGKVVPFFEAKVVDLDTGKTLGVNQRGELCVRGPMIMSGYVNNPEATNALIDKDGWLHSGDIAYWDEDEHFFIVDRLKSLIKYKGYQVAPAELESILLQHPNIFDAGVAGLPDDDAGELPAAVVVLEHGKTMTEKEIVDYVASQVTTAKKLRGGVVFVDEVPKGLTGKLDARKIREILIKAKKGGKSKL
HSP90 inh: blocks HSP90-mediated luciferase refolding in reticulocyte lysate | Rabbit reticulocyte lysate, luciferase refolding luminescence, 3 h | inhibition, % at 5.6 µM | AID 1789 | 290,000 compounds, 0.91% hits;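 active = inhibition above the screen-wide mean plus 3 SD, computed separately per campaign, cut at about 16% in these data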;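 note: 0% = DMSO wells and 100% = 60 µM geldanamycin wells; inhibitors lower the luminescence because luciferase stays unfolded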
FLuc stim CS: firefly luciferase counter-screen for stimulation assays. ATPlite luciferase biochemical, luminescence, 10 min; 0 = ATP-free wells, 1 = DMSO control. 200,000 tested, under 10 active. activation factor at 10 µM. P08659;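 active = luciferase activation factor, scaled between plate controls, of at least 2 with compound at 10 µM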
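Assay system – cell-free luciferase reagent · Medium – PBS-based ATP solution · Dosing – test compounds dosed from 2 mM stocks in 100% DMSO · Timing – 10 min, room temperature · Technique – light output (luminescence) · Measure – luminescence gain marking luciferase activators · Controls – No-ATP low control, compound-free enzyme-plus-ATP high control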
PPC-1+TRAIL kill: kills PPC-1 cancer cells in the presence of TRAIL. PPC-1 cells + TRAIL, ATPLite viability luminescence. cell killing (% activity), % at 4 µM or 5 µM. 220,000 compounds, 0.41% hits;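 active = cell killing above 50% in the first pass at 4 µM, then a duplicate retest at 5 µM averaging 50% or more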;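 note: plate controls were cells with TRAIL plus DMSO for no effect and medium-only wells lacking cells for full effect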
* hit, by the source's call; nt = not tested or not shown. Rows were chosen to be rich in hits. Some 2% of all compounds tested hit in one or more screens of this group.

SMILES	C8 TRAIL sens	FLuc inhib CS	HSP90 inh	FLuc stim CS	PPC-1+TRAIL kill
N#C/C(=N\Nc1ccc(F)cc1)C(=N)N1CCCCCC1	31	59*	8	0.4	nt
CC1CCCC(NC(=O)COC(=O)COc2cccc(F)c2)C1C (stereo not drawn)	-17	nt	nt	nt	nt
CN1CCN(c2ccc(-c3cccc(NC(=O)COc4ccccc4)c3)nn2)CC1	64*	nt	nt	nt	nt
CCOc1ccccc1NC(=O)CCC(=O)Nc1ccccc1OCC	-12	1	-1	1	17
CCCCC1CCC(C(=O)N(CCCC)c2c(N)n(CCCC)c(=O)[nH]c2=O)CC1 (stereo not drawn)	72*	nt	-3	nt	nt
COc1ccc(CCNC(=O)Nc2ccc3nc([C@@H]4O[C@H](CO)[C@@H](O)[C@H](O)[C@H]4O)[nH]c3c2)cc1Br	0	nt	nt	nt	nt
CN(C(=O)c1cccc(NC(=O)Cc2cccc(NC(=O)C3CCN(C(=O)C4CCCC4)CC3)c2)c1)C1CC1	-23	nt	nt	nt	nt
O=C(N/N=C/c1ccc([N+](=O)[O-])o1)c1cc(-c2ccncc2)nc2ccccc12	23	12	-1	0.9	6
Cc1cc2nc(-c3ccc(SCC(=O)N4CCc5ccccc54)nc3)[nH]c2cc1C	81*	82*	-2	0.2	45
COc1ccccc1C1NC(=O)NC(C)=C1C(=O)OCC1CCCCC1 (stereo not drawn)	-22	nt	nt	nt	nt
CC(=O)N(CCN(C(C)=O)c1ccccc1)c1ccccc1	-2	-5	0	1.1	-8
CCc1nc2c(OCc3ccccc3)cccn2c1N(Cc1ccccc1)C(C)=O	-11	nt	nt	nt	nt
COc1ccc(C(=O)N/N=C(/C)c2cccc(NC(=O)c3ccccc3F)c2)cc1	59*	nt	-3	nt	nt
O=C(OCn1ncc(Br)c(Br)c1=O)c1ccc(F)cc1	95*	-3	3	1	29
CCn1c(=O)c([N+](=O)[O-])c(Cl)c2ccccc21	52*	-8	2	1.1	12
C=C1CCC[C@]2(C)C[C@H]3OC(=O)C(CNCCN(CC)CC)[C@H]3CC12 (stereo partly drawn)	0	nt	7	nt	nt
CN(C(=S)Nc1ccc(F)cc1)C1(c2ccccc2Cl)CCCCC1=O (stereo not drawn)	7	-4	1	1	7
Cc1onc(-c2ccccc2)c1C(=O)OCC(=O)N1CCCCC1	-4	nt	nt	nt	nt
O=C(COc1ccccc1)Nc1ccc(-c2nnc(-c3ccco3)o2)cc1	11	-1	2	1	-20
Cc1cc(NC(=O)c2ccccc2-c2ccccc2C(=O)O)no1	8	0	3	1	50*
Cc1ccc(C2=NOC(=O)/C2=C\c2ccc(C)o2)cc1	4	nt	2	nt	0
Cc1cc(NC(=O)CSCC(=O)N(C)Cc2ccc(Cl)cc2Cl)no1	-3	nt	nt	nt	nt
Cc1ccc(C(=O)NCCc2ccncc2)cc1	10	29	0	0.7	23
O=C1CC(Sc2nnnn2C2CCCCC2)C(=O)N1c1ccccc1 (stereo not drawn)	5	57*	-1	0.4	7
COc1ccc(C=CC(=O)c2ccc([N+](=O)[O-])cc2)cc1	1	nt	nt	nt	nt
SMILES	C8 TRAIL sens	FLuc inhib CS	HSP90 inh	FLuc stim CS	PPC-1+TRAIL kill
COc1ccc(C(=O)Nc2nnc(-c3ccco3)s2)cc1	59*	62*	12	0.4	46
Cc1ccnc(SC2CC(=O)N(c3ccc(Cl)cc3)C2=O)n1 (stereo not drawn)	-3	nt	-1	nt	nt
O=C(CCc1ccccn1)N1CCCC(N2CCN(c3cccc(C(F)(F)F)c3)CC2)C1 (stereo not drawn)	5	nt	2	nt	nt
Cc1nc(C)n(CC(C)C(=O)N2CCN(S(=O)(=O)c3ccc(Cl)cc3)CC2)n1 (stereo not drawn)	-9	nt	4	nt	nt
COc1ccc(CCNC(=O)c2nnn(-c3ccccc3OC)c2N)cc1OC	-8	-8	6	1.1	-1
Cc1ccc(C(=O)N/N=C\c2c(C)nn(-c3ccccc3)c2Cl)cn1	45	51*	7	0.5	3
Cc1cc(/C=N/n2c(COc3ccccc3)nc3ccccc3c2=O)c(O)c([N+](=O)[O-])c1	51*	23	-2	0.8	5
O=C(CNC(=O)c1ccccc1F)N/N=C/c1cc(Br)ccc1OC(=O)/C=C/c1ccco1	53*	-3	0	1	28
C[C@H](CO)N1C[C@H](C)[C@@H](CN(C)S(=O)(=O)c2ccccc2)Oc2ccc(NC(=O)CCC(F)(F)F)cc2C1=O	-28	nt	nt	nt	nt
O=C(NC(=S)Nc1ccccn1)c1cncc(Br)c1	10	64*	-1	0.4	12
COc1ccc2c(c1)nc(-c1cccc(Br)c1)c(=O)n2C(c1ccccn1)c1nc2ccccc2[nH]1 (stereo not drawn)	9	nt	nt	nt	nt
Cn1cc(CC(=O)N2CCN(c3ccccc3F)CC2)c2ccccc21	-7	-8	1	1.1	-20
C(=N\c1ncnc2sccc12)/NOCc1ccccc1	-1	-6	3	1.1	10
CCn1cc(C(=O)OCC(=O)c2cc(C)n(-c3ccccc3F)c2C)c(=O)c2ccc(C)nc21	-5	-2	-1	1	16
Cc1noc(C)c1S(=O)(=O)NC(=O)C1(C)CCN1C(=O)c1ccccc1CCc1ccccc1 (stereo not drawn)	-16	nt	nt	nt	nt
O=C(O)c1ccc(Cl)c(S(=O)(=O)NC(Cc2ccccc2)C(=O)O)c1 (stereo not drawn)	-2	-4	3	1	24

Screening results: PubChem, several laboratories
